High-throughput results as filed in PubChem BioAssay.
Shown are actives, neighbours in structure and some others; about 3.9% of the full set was active somewhere.
OX1R antag-1: antagonists of human orexin 1 receptor (OX1R). Orexin/Hypocretin receptor type 1 (Homo sapiens), O43613. OX1R-expressing cells, FRET antagonist read-out. inhibition, % at 6.6 µM. 330,000 tested, 1.8% active. AID 485270, 2010; in the data active = inhibition mostly above about 38%, no sharp cut-off; inactive = mostly below about 40%;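 note: 0% = agonist challenge alone and 100% = reference antagonist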
Target sequence (O43613 whole entry, looked up): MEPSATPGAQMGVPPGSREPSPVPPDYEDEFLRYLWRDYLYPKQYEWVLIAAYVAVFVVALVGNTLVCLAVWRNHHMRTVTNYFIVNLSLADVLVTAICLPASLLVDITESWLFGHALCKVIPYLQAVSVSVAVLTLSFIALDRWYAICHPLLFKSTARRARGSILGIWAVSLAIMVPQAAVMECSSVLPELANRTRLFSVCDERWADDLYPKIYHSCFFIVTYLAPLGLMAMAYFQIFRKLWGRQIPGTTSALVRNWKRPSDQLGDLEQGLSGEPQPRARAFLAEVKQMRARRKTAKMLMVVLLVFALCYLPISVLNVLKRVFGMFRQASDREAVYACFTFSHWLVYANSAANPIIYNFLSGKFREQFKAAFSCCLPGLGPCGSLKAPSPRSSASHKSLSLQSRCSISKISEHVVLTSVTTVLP
OX1R antag-2: OX1R (HCRTR1) antagonists, primary screen, fluorescence, CHO/OX1R cells, Fluo-8 calcium, orexin A | Orexin/Hypocretin receptor type 1 (Homo sapiens), O43613 | Fluo-8 calcium fluorescence | inhibition, % at 5 µM | 330,000 tested, 0.43% active;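 active = inhibition above its plate's threshold, mean inhibition of all tested compounds on the plate plus 3 SD, cut at about 37% in these data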;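 note: 0% = orexin A challenge wells and 100% = SB-334867-A antagonist wells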
CHO parental Ca: ATP-evoked calcium signal inhibitors, parental CHO, primary screen, counter-screen for OX1R antagonist project, cell-based, fluorescence, Fluo-8 calcium dye; inhibition, % at 5.6 µM; parental CHO-K1, ATP-induced calcium, Fluo-8 fluorescence; AID 463079, 2010; 330,000 tested, 0.63% active;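 active = inhibition above that plate's mean sample inhibition plus 3 SD, cut at about 26% in these data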;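 note: 0% = ATP-challenged DMSO wells and 100% = DMSO wells without ATP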
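Measured by: calcium-sensitive Fluo-8 fluorescence / Test system: CHO parental line / Controls: ATP-challenged DMSO wells low, unchallenged DMSO wells high / Measure: % inhibition / Compound: single nominal dose of 5.6 µM per compound / Replicates: single well per compound, no replicates / Reagent: ATP as calcium-mobilizing challenge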
TAAR1 antag: human TAAR1 antagonists, primary screen, Fluo-8 calcium fluorescence, CHO RD-HGA16 cells; Trace amine-associated receptor 1 (Homo sapiens), Q96RJ0; antagonist; inhibition, % at 3 µM; 360,000 tested, 1.5% active;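 active = inhibition above a per-plate cutoff, the mean inhibition of test compounds on that plate plus 3 SD, cut at about 49% in these data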;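 note: 0% = DMSO plus EC80 beta-PEA response and 100% = DMSO alone without agonist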
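Material: RD-HGA16 CHO cells with stable hTAAR1 and Gα16; Dosing: single nominal final test compound concentration of 3 µM; Schedule: seeding 17-24 h prior, 75-min 37 °C, 30-min RT dye loading; Detection: kinetic Fluo-8 calcium fluorescence measurement; Measure: % inhibition from peak post-agonist over basal fluorescence ratio; Benchmarks: vehicle and agonist controls.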
TAAR1 agonist: human TAAR1 agonists, primary screen, Fluo-8 calcium fluorescence, CHO RD-HGA16 cells | Trace amine-associated receptor 1 (Homo sapiens), Q96RJ0 | vehicle wells 0%, saturating PEA agonist 100% | activation, % at 3 µM | 360,000 tested, 0.99% active | AID 624467, 2012;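 active = activation above the mean activation of all test compounds in the run plus 3 SD, cut at about 38% in these data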
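test system = CHO RD-HGA16 cells carrying human TAAR1 plus Gα16 | schedule = 17-24 h seeding, 75 min 37 °C dye, 30 min RT | compound dosing = 3 µM single concentration | control set = DMSO and PEA EC100 | replicates = n 1 | signal = Fluo-8 fluorescence, 5 s baseline then 140 s kinetic read | measure = percent activation vs PEA EC100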
* marks the source's active call; other numbers are inactive results; x = no result given.

SMILES	OX1R antag-1	OX1R antag-2	CHO parental Ca	TAAR1 antag	TAAR1 agonist
O=C(CCNS(=O)(=O)c1ccc2nsnc2c1)N1CCN(c2ccncc2)CC1	51*	2	-8	-2	9
O=C(CSc1cc(Cl)ccc1Cl)NC1CCCc2ccccc21 (centres undefined)	17	-26	-27	19	2
Cc1cccc(OCC(=O)Nc2ccc(NC(=O)c3ccco3)cc2)c1	x	x	x	-1	5
N#CC(CC(=O)OCc1ccccc1)NC(=O)OCc1ccccc1 (centres undefined)	x	x	x	-2	-2
O=C(NCC(c1ccco1)N1CCOCC1)c1cccc([N+](=O)[O-])c1 (centres undefined)	26	-9	-13	-20	-2
CC(C)n1c(-c2ccco2)csc1=Nc1cccnc1	74*	36	48*	11	6
O=C(NNC(=S)Nc1ccc(F)cc1)c1cccc([N+](=O)[O-])c1	13	-1	-10	6	4
CC(C)NC(=O)CC(c1ccccc1)c1cc(Br)ccc1O (centres undefined)	7	-11	-16	x	x
CCOc1cc(CNCCO)cc(Br)c1OCc1ccc(Cl)cc1	4	10	1	27	40*
COc1ccc(N2CCn3c2nc2c3c(=O)n(CCCc3ccccc3)c(=O)n2C)c(OC)c1	12	3	55*	46	10
CCOc1ccc(C(=O)NCC(c2ccco2)N2CCc3ccccc3C2)cc1 (centres undefined)	23	-42	-21	-65	7
CCN1C(=O)[C@H]2[C@@H](c3ccc(-c4ccc(Cl)c(Cl)c4)c(OC)c3)N3CCCC[C@@]3(C(=O)OC)[C@H]2C1=O	8	-37	-27	-11	0
C[C@H]1CC[C@H]2C(=O)N3[C@H](c4ccccc4Br)[C@@H](C)CC[C@H]3C(=O)N2[C@@H]1c1ccccc1Br	75*	39	23	x	x
COc1ccc(C(=O)NCC(c2ccco2)N2CCc3ccccc3C2)cc1 (centres undefined)	24	-20	-10	6	40*
CCCCCCN1C[C@@H](n2cc(C3CC3)nn2)[C@H](O)C[C@@H]1c1ccc(Cl)cc1	x	x	x	-12	4
Cn1c(CSc2nc3ccccc3s2)nc2ccccc21	41*	-13	-15	9	15
Cc1ccn2c(-c3csc(NCc4ccccc4)n3)c(C)nc2c1	59	43*	28	39	8
Cc1[nH]c2ccccc2c1/C=N/NC(=O)c1cc(-c2cccs2)[nH]n1	57*	0	-10	58*	16
O=S(=O)(c1ccc(NC(=S)NC23CC4CC(CC(C4)C2)C3)cc1)N1CCCCC1	x	x	x	8	6
COc1ccc(C(OCC(O)CNCCc2ccc(S(N)(=O)=O)cc2)c2ccc(OC)cc2)cc1 (centres undefined)	5	-19	0	-7	3
Cc1ccc(S(=O)(=O)N2CCC[C@H]2C(=O)Nc2ccccc2Cl)cc1	61*	28	-16	-16	0
CCc1nc2c(OCCOc3ccc(F)cc3)cccn2c1N(C)C(=O)CC(C)C	x	x	x	4	-1
C=CCNCCCCOc1c(Cl)cc(C)cc1Br	16	-16	-6	-6	30
NC(Cc1ccc(F)cc1)c1csc(Nc2ccc(C(=O)c3ccccc3)cc2)n1 (centres undefined)	x	x	x	53*	52*
COc1ccc(C(=O)Oc2ccc3ccc(=O)oc3c2)cc1	9	1	-1	-4	6
SMILES	OX1R antag-1	OX1R antag-2	CHO parental Ca	TAAR1 antag	TAAR1 agonist
CC1=C/C(=C(/c2cc(C)c(O)c(Br)c2)c2ccccc2S(=O)(=O)O)C=C(Br)C1=O	41*	-6	5	0	0
O=C(O)c1cccc(NC(=S)N/N=C/c2ccccc2OCc2ccc(Br)cc2)c1	50	16	42*	-1	-2
CC1=C(C(=O)OC2CCCCCC2)C(c2ccc(C)o2)C2=C(CCCC2=O)N1 (centres undefined)	33	-13	-28	-3	10
CCc1ccc(-c2cc(C)no2)cc1S(=O)(=O)NCCc1ccc(OC)c(OC)c1	43*	7	-13	-20	1
O=C(COC(=O)COc1ccccc1)Nc1ncc([N+](=O)[O-])s1	43*	-20	2	-7	20
CN(C)C(=S)Oc1ccccc1C1(C)OCCO1	x	x	x	-3	0
CC(C)[C@H](NC(=O)CC1CCCC1)C(=O)N1CCC[C@H]1C(=O)NCc1ccccc1	x	x	x	-43	1
CCCC(=O)N1CCC1(C)C(=O)Nc1ncc(C(=O)OC)s1 (centres undefined)	x	x	x	-21	2
Cc1ccccc1NC(=O)CCC(=O)N/N=C/c1ccncc1	4	-3	0	-19	1
CCc1c(C)sc(NC(=S)Nc2cccnc2)c1C(=O)OC	9	-18	-7	-42	1
O=C1Nc2ccccc2OCc2c1cccc2[N+](=O)[O-]	40*	-8	1	-15	3
Nc1nonc1-n1nnc(C(=O)N/N=C/c2cccc(F)c2)c1-c1ccc2c(c1)OCO2	20	1	6	45	44*
CCc1cccc2c(C(=O)COC(=O)C3=NNC(=O)CC3)c[nH]c12	30	-15	5	7	7
C=CCOc1ccc(/C=N/NC(=O)c2cc3c(OC)cc(OC)cc3[nH]2)cc1	48*	14	-20	35	7
CCOC(=O)C1=CCC(c2cccn2C(=O)OC(C)(C)C)N(S(=O)(=O)c2ccc(C)cc2)C1 (centres undefined)	x	x	x	-9	-1
COc1cccc(/C=N/NC(=O)c2cc3c(OC)c(OC)ccc3[nH]2)c1OC	x	x	x	43	21
O=C(COC(=O)C12CC3CC(CC(C3)C1)C2)NCCc1ccccc1	10	-13	-9	1	6
CCCNC(=O)COc1ccc(S(=O)(=O)Nc2ccc(C)cc2)cc1	5	-10	-9	-24	40*
CCn1c2ccccc2c(=O)c2ccccc21	67*	-10	14	-7	2
O=C(Nc1ccc([N+](=O)[O-])cc1)Nc1cnccn1	67*	6	2	-11	6
CCN(CC)C(=O)c1cc([N+](=O)[O-])cc2c1-c1ccc([N+](=O)[O-])cc1C2=C(C#N)C#N	71*	-27	-15	-9	2
CNC(=S)N/N=C/c1cn(CCOc2cccc(OC)c2)c2ccccc12	18	-8	6	12	2
C/C(=N\NC(=O)c1ccc([N+](=O)[O-])cc1)c1cc2ccccc2oc1=O	68*	-2	0	-3	1
c1ccc(CN(Cc2cccs2)C(c2cccs2)c2nnnn2C2CCCC2)cc1 (centres undefined)	9	-26	34*	-1	2
O=C(N/N=C/c1ccc([N+](=O)[O-])cc1)c1[nH]ncc1Br	58*	-13	-5	-6	4
